Test [1] has as its target T1, Muscarinic acetylcholine receptor M1 (Rattus norvegicus, UniProt P08482).
T1 sequence (P08482 whole entry): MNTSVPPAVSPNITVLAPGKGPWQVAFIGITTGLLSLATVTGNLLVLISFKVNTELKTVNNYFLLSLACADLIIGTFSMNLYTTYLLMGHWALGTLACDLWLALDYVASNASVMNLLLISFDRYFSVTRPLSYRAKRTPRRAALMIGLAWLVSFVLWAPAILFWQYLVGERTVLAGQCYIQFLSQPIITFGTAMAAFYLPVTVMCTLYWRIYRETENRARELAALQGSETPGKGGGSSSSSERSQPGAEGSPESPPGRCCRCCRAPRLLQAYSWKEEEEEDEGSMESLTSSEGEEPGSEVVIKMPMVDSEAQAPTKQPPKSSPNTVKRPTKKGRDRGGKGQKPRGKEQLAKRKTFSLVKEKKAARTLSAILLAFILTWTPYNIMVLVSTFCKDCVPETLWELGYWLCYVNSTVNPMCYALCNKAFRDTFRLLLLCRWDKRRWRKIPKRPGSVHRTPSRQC
The test can be described thus: Inhibition of binding of [3H]quinuclidinyl benzilate to Muscarinic acetylcholine receptor M1 in rat cerebral cortical membranes. The class given is cell membranes, Membrane. In a few lines:
(§1)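 Rat cerebral cortex membranes were homogenised in 50 mM Tris-HCl pH 7.4 and diluted in HEPES binding buffer. They were incubated with 0.2 nM [3H]quinuclidinyl benzilate in 20 mM HEPES pH 7.4 with 10 mM MgCl2 and 100 mM NaCl for 30 min at 37 °C, in triplicate. Nonspecific binding used 1 µM atropine. Filtration was followed by scintillation counting.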

Test [2] addresses T1, Muscarinic acetylcholine receptor M1. The experiment in a line: The compound was evaluated for inhibition of binding of [3H]quinuclidinyl benzilate to Muscarinic acetylcholine receptor M1 in Rat Cerebral Cortical Membranes. In a few lines: as §1
Test [3] has as its target T2, Muscarinic acetylcholine receptor M2 (Homo sapiens, UniProt P08172).
T2 sequence (P08172 whole entry): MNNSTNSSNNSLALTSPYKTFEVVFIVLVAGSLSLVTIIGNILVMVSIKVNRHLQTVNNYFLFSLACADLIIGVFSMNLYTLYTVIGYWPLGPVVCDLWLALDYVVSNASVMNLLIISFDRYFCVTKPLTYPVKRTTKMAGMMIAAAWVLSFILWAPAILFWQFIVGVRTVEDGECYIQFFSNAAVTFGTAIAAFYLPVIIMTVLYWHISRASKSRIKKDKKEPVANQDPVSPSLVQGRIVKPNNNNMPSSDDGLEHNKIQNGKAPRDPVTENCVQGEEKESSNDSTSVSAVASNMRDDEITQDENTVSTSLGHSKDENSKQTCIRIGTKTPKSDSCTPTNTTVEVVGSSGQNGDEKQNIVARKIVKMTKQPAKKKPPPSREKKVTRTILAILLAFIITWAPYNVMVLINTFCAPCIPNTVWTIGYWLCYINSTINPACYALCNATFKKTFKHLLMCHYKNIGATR
The experiment in a line: Inhibitory activity against [3H]quinuclidinyl Benzilate binding to Muscarinic acetylcholine receptor M2 in the absence of GTP. In a few lines: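 Membranes from CHO cells expressing human M2 receptor. Competition against 0.1 nM [3H]quinuclidinyl benzilate in 25 mM sodium phosphate pH 7.4, 5 mM MgCl2, without or with 10 μM GTP; 30 min at 37 °C, triplicate. Nonspecific binding with 1 μM atropine. Filtration, scintillation counting.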

In test [4] the target is T3, Muscarinic acetylcholine receptor M4 (Homo sapiens, UniProt P08173).
T3 sequence (P08173 whole entry): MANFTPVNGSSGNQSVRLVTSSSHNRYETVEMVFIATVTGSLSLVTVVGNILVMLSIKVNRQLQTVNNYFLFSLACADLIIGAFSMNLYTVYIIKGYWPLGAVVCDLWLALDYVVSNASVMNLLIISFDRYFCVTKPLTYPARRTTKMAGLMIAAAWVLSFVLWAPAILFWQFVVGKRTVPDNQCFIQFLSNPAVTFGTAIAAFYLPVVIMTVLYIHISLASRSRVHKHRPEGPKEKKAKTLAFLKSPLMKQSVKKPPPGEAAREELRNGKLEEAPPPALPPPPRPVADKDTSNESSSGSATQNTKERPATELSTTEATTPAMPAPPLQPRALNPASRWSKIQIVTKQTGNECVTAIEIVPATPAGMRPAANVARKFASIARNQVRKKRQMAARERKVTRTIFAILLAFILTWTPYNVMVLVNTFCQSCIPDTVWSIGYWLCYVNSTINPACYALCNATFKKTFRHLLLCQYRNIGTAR
The test can be described thus: Inhibition of binding of [3H]quinuclidinyl benzilate to muscarinic receptors in membranes of CHO cells transfected with Muscarinic acetylcholine receptor M4. Format: cell membranes.

For test [5], the target named is Muscarinic acetylcholine receptor M2 (Homo sapiens) (UniProt P08172). The experiment in a line: Inhibition of binding of [3H]quinuclidinyl benzilate to Muscarinic acetylcholine receptor M2 in membranes of transfected CHO cells.
Test [6] addresses T1, Muscarinic acetylcholine receptor M1.

The structures appear in SMILES notation.

With `CC(=O)OC1CC2CCCC1N2` (stereo unspecified), the Ki in test [1] is 21 µM; in test [2], 22 µM; in test [4], 0.033 µM; in test [5], 0.0026 µM; in test [6], 22 µM. The compound also displayed an IC50 in test [3] of 0.017 µM.

As a reminder, the Ki is the dissociation constant of the complex between target and ligand, obtained from inhibition or displacement. By IC50 is commonly meant the concentration that gives 50% inhibition. A lower IC50 goes with greater potency.

Source of the values: ChEMBL document CHEMBL1131242, “6beta-Acetoxynortropane: a potent muscarinic agonist with apparent selectivity toward M2-receptors” (J Med Chem, 1998).
